The record followed here is ChEMBL document CHEMBL4270592, “8-Aryl-6-chloro-3-nitro-2-(phenylsulfonylmethyl)imidazo[1,2-a]pyridines as potent antitrypanosomatid molecules bioactivated by type 1 nitroreductases” (Eur J Med Chem, 2018).

Bounds are passed on as bounds.

Series [1] relates to Trypanosoma brucei brucei. The experiment in a line: Antitrypanosomal activity against trypomastigote stage of Trypanosoma brucei brucei AnTat 1.9 assessed as decrease in parasite viability after 69 hrs by Alamar blue assay. Particulars: AnTat 1.9, 69 h. It counts as functional, organism-based. A digest of the protocol:
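AnTat 1.9 in MEM with Earle's salts plus 0.5 mM mercaptoethanol, 1.5 mM L-cysteine, 0.05 mM bathocuproine sulfate and 20% heat-inactivated horse serum, 37 °C, 5% CO2. Seeded 2000 parasites/100 µL with compounds in DMSO, in duplicate, 69 h, then Alamar Blue for 5 h.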

Series [2] is described as follows: (§1) Cytotoxicity against human THP1 cells assessed as reduction in cell viability after 72 hrs by MTT assay. It counts as cell-based, THP-1. Particulars: THP1 cells. A digest of the protocol:
(§2)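 THP1 cells in complete RPMI with PMA (final 50 ng/mL) at 10⁶ cells/mL, differentiated 48 h. Compounds in DMSO (final <0.5% v/v) then added for 72 h at 37 °C. MTT (0.5 mg/mL in FCS-free medium) 2 h, formazan dissolved in DMSO, A570 with 630 nm reference. Viability as % of untreated control; CC50 from dose-response curve; doxorubicin positive control.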
A general note: Tetrazolium assays rely on reduction of a dye to a coloured formazan, in cell work by metabolically active cells.

Series [3] deals with HepG2. Nature of the series: Cytotoxicity against human HepG2 cells assessed as reduction in cell viability after 72 hrs by MTT assay. The series is classed as cell-based. Particulars: hepg2, 72 h. The method, boiled down:
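HepG2 cells in RPMI with 10% FCS, L-glutamine and penicillin/streptomycin, 37 °C, 6% CO2. After 24 h, compounds in DMSO (final <0.5% v/v) added for 72 h, in duplicate. Precipitate checked, MTT (0.5 mg/mL) 2 h, formazan dissolved in DMSO, A570 with 630 nm reference. Viability as % of untreated control; CC50 from dose-response curve; doxorubicin positive control.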

Series [4] is described as follows: Selectivity index, ratio of CC50 for human HepG2 cells to IC50 for trypomastigote stage of Trypanosoma brucei brucei AnTat 1.9. It counts as toxicity. To be noted: read-out: Ratio CC50/IC50.
Series [5] concerns Leishmania donovani. The experiment in a line: Antileishmanial activity against intramacrophage amastigote stage of Leishmania donovani infected in human THP1 cells after 120 hrs by Giemsa staining based microscopy. It counts as functional, organism-based. Particulars: THP-1, 120 h. A digest of the protocol: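 THP-1 cells differentiated with PMA (final 50 ng/mL) for 48 h at 37 °C, 6% CO2. Infected 10:1 with L. donovani promastigotes acidified 24 h at 27 °C in Schneider 20% FCS pH 5.4. After 24 h, compounds added in duplicate (DMSO <0.5% v/v) for 120 h.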

The nature of series [6]: Electrochemical behavior of the compound assessed as redox potential corrected toward normal hydrogen electrode by cyclic voltammetry. It counts as physicochemical.
Series [7] is described as follows: Selectivity index, ratio of CC50 for human HepG2 cells to IC50 for intramacrophage amastigote stage of Leishmania donovani infected in human THP1 cells. It counts as toxicity, cell-based. Particulars: read-out: Ratio CC50/IC50.
A short description of series [8]: Selectivity index, ratio of CC50 for human HepG2 cells to IC50 for axenic amastigote stage of Leishmania infantum. It counts as toxicity. To be noted: read-out: Ratio CC50/IC50.
Series [9] is described as follows: Selectivity index, ratio of CC50 for human HepG2 cells to IC50 for promastigote stage of Leishmania donovani MHOM/IN/00/DEVI. The series is classed as toxicity. Particulars: read-out: Ratio CC50/IC50.
Series [10] relates to Leishmania donovani. The experiment in a line: Antileishmanial activity against promastigote stage of Leishmania donovani MHOM/IN/00/DEVI assessed as inhibition of parasite metabolic activity after 72 hrs by MTT assay. It counts as functional, organism-based. A digest of the protocol:
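MHOM/IN/00/DEVI log-phase promastigotes in Schneider's medium with 20% FCS, 2 mM L-glutamine and antibiotics. Seeded at 10⁶ parasites/mL with compounds in DMSO (final <0.5% v/v), in duplicate, 72 h at 27 °C. MTT added for 4 h, stopped with 50% isopropanol–10% SDS, A570 read. IC50 by nonlinear regression, mean of three independent experiments.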

For series [11], the system named is Leishmania infantum. The experiment in a line: Antileishmanial activity against axenic amastigote stage of Leishmania infantum assessed as inhibition of parasite metabolic activity after 48 hrs by luciferase reporter gene based luminescence assay. The series is classed as functional, organism-based. The method, boiled down:
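L. infantum promastigotes in log phase switched to RPMI 1640 pH 5.4 for 24 h at 24 °C, then 24 h at 37 °C to give axenic amastigotes. Seeded at 2.106 parasites/mL with compounds in DMSO (final <0.5% v/v), in duplicate, 48 h at 37 °C. Wells checked for precipitate, luciferase luminescence read, IC50 by non-linear regression as mean.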

Series [12] can be described thus: Substrate activity at recombinant type-1 nitroreductase in bloodstream form of Trypanosoma brucei brucei S427 assessed as inhibition of parasite growth after 72 hrs. A digest of the protocol: (§3)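 Bloodstream-form T. brucei single marker S427 (T7RPOL TETR NEO) cultured at 37 °C in HMI9-T with 2.5 µg/mL G418. NTR1-overexpressing line kept in 2.5 µg/mL phleomycin and induced with 1 µg/mL tetracycline 48 h before the assay. Triplicate cultures seeded at 1×10^5 cells/mL with inhibitor; cell densities counted after 72 h to give EC50.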

In series [13] the test system is Trypanosoma brucei brucei. The experiment in a line: […] activity against wild type bloodstream form of Trypanosoma brucei brucei S427 after 72 hrs. The series is classed as functional, organism-based. To be noted: S427, 72 h. The method, boiled down: as §3
In series [14] the test system is Trypanosoma brucei brucei. Nature of the series: Selectivity ratio of IC50 for wild type bloodstream form of Trypanosoma brucei brucei S427 to substrate activity at recombinant type-1 nitroreductase in bloodstream form of Trypanosoma brucei brucei S427. A digest of the protocol:
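Bloodstream-form single-marker S427 grown at 37 °C in HMI9-T with 2.5 µg/mL G418. The NTR1-overexpressing line was also given 2.5 µg/mL phleomycin and induced with 1 µg/mL tetracycline 48 h before assay. Triplicate cultures seeded at 1×10^5 cells/mL with inhibitor; cell densities determined after 72 h to give EC50 for wild-type and NTR1 lines.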

Series [15] in a line: Substrate activity at recombinant nitroreductase 2 in promastigote stage of Leishmania donovani MHOM/SD/62/1S-CL2D LdBOB assessed as inhibition of parasite growth after 72 hrs by resazurin dye based assay. The method, boiled down: (§4)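 Clonal L. donovani LdBOB promastigotes grown at 26 °C in modified M199. NTR1 and NTR2 overexpressers kept in nourseothricin 100 µg/mL. Triplicate 10 mL cultures seeded at 5×10^4 parasites/mL with drug for 72 h. Aliquots received 50 µM resazurin, read by fluorescence (ex 528/em 590 nm) after 4 h. Background-corrected 2-parameter fit gave EC50; at least two repeats, mean ± SD.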
For orientation: The colour change of resazurin is a common sign of viable cells or microbes.

Series [16] in a line: Substrate activity at recombinant type-1 nitroreductase in promastigote stage of Leishmania donovani MHOM/SD/62/1S-CL2D LdBOB assessed as inhibition of parasite growth after 72 hrs by resazurin dye based assay. The method, boiled down:
as §4

The subject of series [17] is Leishmania donovani. Nature of the series: Antileishmanial activity against wild type promastigote stage of Leishmania donovani MHOM/SD/62/1S-CL2D LdBOB after 72 hrs by resazurin dye based assay. The series is classed as functional, organism-based. The method, boiled down:
as §4

The subject of series [18] is THP-1. The description is as §1. Particulars: thp-1, 72 h. It counts as cell-based. The method, boiled down:
as §2

Series [19] is described as follows: Selectivity ratio of IC50 for wild type promastigote stage of Leishmania donovani MHOM/SD/62/1S-CL2D LdBOB to substrate activity at recombinant type-1 nitroreductase in promastigote stage of Leishmania donovani MHOM/SD/62/1S-CL2D LdBOB. It counts as toxicity. A digest of the protocol:
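LdBOB promastigotes grown at 26 °C in modified M199. NTR1- and NTR2-overexpressing lines were kept with 100 µg/mL nourseothricin. Triplicate 10 mL cultures seeded at 5×10^4 parasites/mL with drug for 72 h. Aliquots given 50 µM resazurin, fluorescence (ex 528/em 590 nm) read after 4 h. EC50 from a background-corrected 2-parameter fit; at least two repeats, mean plus SD.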

The term IC50 denotes the midpoint of a concentration-inhibition curve. Broadly, the CC50 is the concentration giving 50% cytotoxicity. For the molecule `CSc1ccc(OCc2ncc([N+](=O)[O-])n2C)cc1` [FEXINIDAZOLE], the half-inhibitory concentration (IC50) in series [1] was 600 nM; in series [5], > 50000 nM; in [10], 1200 nM. In addition, the 50% cytotoxic concentration (CC50) at 72 h in series [2] was found to be 3600 nM. Besides, the CC50 in series [3] was > 200000 nM. The selectivity ratio in series [4] was > 333; in series [7], > 50; in [8] it was > 58.8; in series [9], > 167. In addition, the Activity in series [6] is reported as -0.83 V.

Take `O=[N+]([O-])c1c(CS(=O)(=O)c2ccccc2)nc2c(-c3ccccc3CO)cc(Cl)cn12`: the IC50 in series [11] was > 10000 nM; in series [12], 190 nM; in [13], 390 nM; in series [1] it was 160 nM. For the same molecule, in series [3], the CC50 was determined as 88000 nM. Moreover, in series [14], the Ratio IC50 was 2. In addition, the figures for the selectivity ratio in series [4] and in series [8] were 550 and < 8.8, respectively. Also, in series [6], the Activity is recorded as -0.7 V.

Regarding `CC1CS(=O)(=O)CCN1/N=C/c1ccc([N+](=O)[O-])o1` (centres undefined) [NIFURTIMOX], the half-maximal inhibitory concentration (IC50) was found to be 600 nM in series [12] and 1870 nM in series [13].

`O=[N+]([O-])c1c(CS(=O)(=O)c2ccccc2)nc2c(-c3cccc(CO)c3)cc(Cl)cn12`: the IC50 is 1900 nM in series [15]; 70 nM in series [16]; 150 nM in series [1]; 1400 nM in series [17]; > 10000 nM in [5]; 1300 nM in series [10]. The values for the half-maximal cytotoxic concentration (CC50) in series [18] and in series [3] were > 15000 nM and > 25000 nM, respectively. Moreover, the results for the selectivity ratio in series [4], in [8] and in series [9] were > 167, > 17.9 and > 19.2, respectively. Also, the Ratio IC50 in series [19] lay in the range of 20 to 40. For the same molecule, in series [6], the Activity is -0.7 V.

Consider `O=[N+]([O-])c1c(CS(=O)(=O)c2ccccc2)nc2c(-c3ccncc3)cc(Cl)cn12`, for which the IC50 in [15] is 2000 nM; in [16] it was 40 nM; in series [11], 3000 nM; in [1], 250 nM; in [17], 1500 nM; in series [5], 2300 nM. Moreover, the IC50 in [10] turned out to be 1200 nM. The CC50 in series [18] was > 25000 nM; in [3] it was > 50000 nM. In addition, the selectivity ratio in series [4] was > 200; in [7] it was > 21.7; in [8], > 16.7; in series [9], > 41.7. Also, the Ratio IC50 in series [19] was 20 to 40. Moreover, in series [6], the Activity is on record as -0.64 V.
